Test results as given in paper PMC5010469 (Cancer research, 2016).

Key:
Assay type in all cases: cell-based
MDA-MB-231 cells [1] = test: Transwell invasion assay
In short: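 MDA-MB-231 breast cancer cells were obtained from ATCC and verified by SNP-CGH for characteristic cytogenetic changes. The panel included empty-vector parental cells and cells overexpressing full-length human NCKAP1 from a lentiviral vector. Cells were exposed to the RAC1-inhibitor test compound, with a dose series in one set. Invasion was read out in Transwell invasion assays run as previously described.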

Hs578T cells [2] = test: Transwell invasion assay; settings: dose series, Figure 4d
MDA-MB-231 cells [3] = test: Cell proliferation assay; settings: MDA-MB-231, NSC23766 treatment; Supplementary Figure 4
Hs578T cells [4] = test: Cell proliferation assay; settings: NSC23766 treatment, Supplementary Figure 4
WASF3 = test: Western blotting of WASF3 complex protein levels; settings: MDA-MB-231 and Hs578T cells, western blot; Figure 4e
WASF3 complex = WASF3 complex (Homo sapiens, UniProt Q7L576); test: Immunoprecipitation of the WASF3 complex; settings: IP of WASF3 from MDA-MB-231 cells, Figure 4f
Chain of WASF3 complex (Q7L576 whole entry, one chain of several): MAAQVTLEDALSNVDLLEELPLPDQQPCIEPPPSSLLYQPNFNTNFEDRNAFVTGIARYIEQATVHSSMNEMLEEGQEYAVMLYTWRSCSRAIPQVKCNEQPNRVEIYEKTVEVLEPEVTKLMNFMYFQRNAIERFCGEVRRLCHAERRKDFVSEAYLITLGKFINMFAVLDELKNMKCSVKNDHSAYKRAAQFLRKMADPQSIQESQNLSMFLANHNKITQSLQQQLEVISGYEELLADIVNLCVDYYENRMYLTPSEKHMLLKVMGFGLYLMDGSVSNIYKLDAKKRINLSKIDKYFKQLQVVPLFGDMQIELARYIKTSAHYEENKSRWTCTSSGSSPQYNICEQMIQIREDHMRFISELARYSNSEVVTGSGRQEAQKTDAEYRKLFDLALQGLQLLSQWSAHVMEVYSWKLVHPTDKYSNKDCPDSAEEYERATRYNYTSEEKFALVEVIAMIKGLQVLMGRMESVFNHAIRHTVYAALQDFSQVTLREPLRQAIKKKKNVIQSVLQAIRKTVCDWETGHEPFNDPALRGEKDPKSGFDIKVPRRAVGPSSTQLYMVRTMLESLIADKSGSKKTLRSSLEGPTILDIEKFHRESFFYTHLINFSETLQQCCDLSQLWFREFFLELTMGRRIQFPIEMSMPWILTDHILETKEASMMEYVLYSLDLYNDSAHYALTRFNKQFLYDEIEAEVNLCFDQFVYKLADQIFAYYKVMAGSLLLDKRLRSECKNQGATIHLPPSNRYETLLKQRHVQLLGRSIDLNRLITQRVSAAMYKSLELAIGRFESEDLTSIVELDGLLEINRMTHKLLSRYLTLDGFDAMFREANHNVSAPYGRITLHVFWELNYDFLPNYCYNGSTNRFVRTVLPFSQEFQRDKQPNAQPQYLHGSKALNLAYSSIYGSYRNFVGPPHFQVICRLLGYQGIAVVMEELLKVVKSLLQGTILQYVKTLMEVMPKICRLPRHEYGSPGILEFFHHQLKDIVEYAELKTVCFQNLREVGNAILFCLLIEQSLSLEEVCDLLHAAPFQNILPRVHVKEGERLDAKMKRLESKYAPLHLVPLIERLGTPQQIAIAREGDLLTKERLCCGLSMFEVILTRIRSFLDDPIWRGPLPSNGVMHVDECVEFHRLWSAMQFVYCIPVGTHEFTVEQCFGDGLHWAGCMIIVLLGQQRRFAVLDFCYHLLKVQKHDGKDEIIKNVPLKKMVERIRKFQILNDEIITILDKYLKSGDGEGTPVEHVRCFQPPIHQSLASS

CCN(CC)CCCC(C)Nc1nc(C)cc(Nc2ccc3nc(C)cc(N)c3c2)n1 (stereo not shown) [NSC23766]
effect on invasion (MDA-MB-231 cells [1]; MDA-MB-231, dose series, Figure 4d): dose-dependent reduction in invasion | effect on invasion (MDA-MB-231 cells [1]; MDA-MB-231 cells overexpressing NCKAP1, Transwell, Figure 4h): significant reduction in invasion | effect on invasion (MDA-MB-231 cells [1]; MDA-MB-231 parental cells containing the empty vector (EV), Transwell, Figure 4h): significant reduction in invasion | effect on invasion (Hs578T cells [2]): dose-dependent reduction in invasion | effect on cell proliferation (MDA-MB-231 cells [3]): without affecting cell proliferation | effect on cell proliferation (Hs578T cells [4]): without affecting cell proliferation | protein levels of WASF3, NCKAP1 and RAC1 (WASF3): does not affect protein levels of either WASF3, NCKAP1 or RAC1 | RAC1 binding to the WASF3 complex (WASF3 complex; high dose 50 µM): significantly inhibited | WASF3 phosphorylation (WASF3 complex; high dose 50 µM): significantly inhibited | engagement of NCKAP1 with the WASF3 complex (WASF3 complex): does not disrupt engagement of NCKAP1 with the WASF3 complex
